ChEMBL document CHEMBL3259575, “Evaluation of a large library of (thiazol-2-yl)hydrazones and analogues as histone acetyltransferase inhibitors: enzyme and cellular studies” (2014)

How the values were obtained:
[1] = target: Histone acetyltransferase KAT2B (Homo sapiens) (UniProt Q92831); assay: Inhibition of recombinant human PCAF catalytic domain (492 to 658 aa) using histone H3 at 100 uM after 1 hr by radiochemical assay in presence of [acetyl-3H]-acetyl coenzyme A
[2] = target: Histone acetyltransferase p300 (Homo sapiens) (UniProt Q09472); assay: Inhibition of recombinant human p300 catalytic domain (1284 to 1673 aa) using histone H3 at 100 uM after 1 hr by radiochemical assay in presence of [acetyl-3H]-acetyl coenzyme A
[3] = target: Histone acetyltransferase p300 (Homo sapiens) (UniProt Q09472); assay: Inhibition of recombinant human p300 catalytic domain (1284 to 1673 aa) using histone H3 at 400 uM after 1 hr by radiochemical assay in presence of [acetyl-3H]-acetyl coenzyme A
[4] = target: Histone acetyltransferase p300 (Homo sapiens) (UniProt Q09472); assay: Inhibition of recombinant human p300 catalytic domain (1284 to 1673 aa) using histone H3 at 200 uM after 1 hr by radiochemical assay in presence of [acetyl-3H]-acetyl coenzyme A
[5] = test system: U-937; assay: Induction of apoptosis in human U937 cells at 100 uM after 30 hrs by FACS analysis relative to control; type: functional
Method in brief: (§1)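 Cells cultured at 37 °C, 5% CO2 in RPMI-1640 plus 10% heat-inactivated FBS and antibiotics; treated 30 h; apoptosis read by FACS as the pre-G1 population, compared with untreated control.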

[6] = test system: HCT-116; assay: Induction of apoptosis in human HCT116 cells at 100 uM after 30 hrs by FACS analysis relative to control; type: functional; method in brief: as §1

Sequence of Histone acetyltransferase p300 (Homo sapiens) (Q09472 whole entry, the tested form may be a part): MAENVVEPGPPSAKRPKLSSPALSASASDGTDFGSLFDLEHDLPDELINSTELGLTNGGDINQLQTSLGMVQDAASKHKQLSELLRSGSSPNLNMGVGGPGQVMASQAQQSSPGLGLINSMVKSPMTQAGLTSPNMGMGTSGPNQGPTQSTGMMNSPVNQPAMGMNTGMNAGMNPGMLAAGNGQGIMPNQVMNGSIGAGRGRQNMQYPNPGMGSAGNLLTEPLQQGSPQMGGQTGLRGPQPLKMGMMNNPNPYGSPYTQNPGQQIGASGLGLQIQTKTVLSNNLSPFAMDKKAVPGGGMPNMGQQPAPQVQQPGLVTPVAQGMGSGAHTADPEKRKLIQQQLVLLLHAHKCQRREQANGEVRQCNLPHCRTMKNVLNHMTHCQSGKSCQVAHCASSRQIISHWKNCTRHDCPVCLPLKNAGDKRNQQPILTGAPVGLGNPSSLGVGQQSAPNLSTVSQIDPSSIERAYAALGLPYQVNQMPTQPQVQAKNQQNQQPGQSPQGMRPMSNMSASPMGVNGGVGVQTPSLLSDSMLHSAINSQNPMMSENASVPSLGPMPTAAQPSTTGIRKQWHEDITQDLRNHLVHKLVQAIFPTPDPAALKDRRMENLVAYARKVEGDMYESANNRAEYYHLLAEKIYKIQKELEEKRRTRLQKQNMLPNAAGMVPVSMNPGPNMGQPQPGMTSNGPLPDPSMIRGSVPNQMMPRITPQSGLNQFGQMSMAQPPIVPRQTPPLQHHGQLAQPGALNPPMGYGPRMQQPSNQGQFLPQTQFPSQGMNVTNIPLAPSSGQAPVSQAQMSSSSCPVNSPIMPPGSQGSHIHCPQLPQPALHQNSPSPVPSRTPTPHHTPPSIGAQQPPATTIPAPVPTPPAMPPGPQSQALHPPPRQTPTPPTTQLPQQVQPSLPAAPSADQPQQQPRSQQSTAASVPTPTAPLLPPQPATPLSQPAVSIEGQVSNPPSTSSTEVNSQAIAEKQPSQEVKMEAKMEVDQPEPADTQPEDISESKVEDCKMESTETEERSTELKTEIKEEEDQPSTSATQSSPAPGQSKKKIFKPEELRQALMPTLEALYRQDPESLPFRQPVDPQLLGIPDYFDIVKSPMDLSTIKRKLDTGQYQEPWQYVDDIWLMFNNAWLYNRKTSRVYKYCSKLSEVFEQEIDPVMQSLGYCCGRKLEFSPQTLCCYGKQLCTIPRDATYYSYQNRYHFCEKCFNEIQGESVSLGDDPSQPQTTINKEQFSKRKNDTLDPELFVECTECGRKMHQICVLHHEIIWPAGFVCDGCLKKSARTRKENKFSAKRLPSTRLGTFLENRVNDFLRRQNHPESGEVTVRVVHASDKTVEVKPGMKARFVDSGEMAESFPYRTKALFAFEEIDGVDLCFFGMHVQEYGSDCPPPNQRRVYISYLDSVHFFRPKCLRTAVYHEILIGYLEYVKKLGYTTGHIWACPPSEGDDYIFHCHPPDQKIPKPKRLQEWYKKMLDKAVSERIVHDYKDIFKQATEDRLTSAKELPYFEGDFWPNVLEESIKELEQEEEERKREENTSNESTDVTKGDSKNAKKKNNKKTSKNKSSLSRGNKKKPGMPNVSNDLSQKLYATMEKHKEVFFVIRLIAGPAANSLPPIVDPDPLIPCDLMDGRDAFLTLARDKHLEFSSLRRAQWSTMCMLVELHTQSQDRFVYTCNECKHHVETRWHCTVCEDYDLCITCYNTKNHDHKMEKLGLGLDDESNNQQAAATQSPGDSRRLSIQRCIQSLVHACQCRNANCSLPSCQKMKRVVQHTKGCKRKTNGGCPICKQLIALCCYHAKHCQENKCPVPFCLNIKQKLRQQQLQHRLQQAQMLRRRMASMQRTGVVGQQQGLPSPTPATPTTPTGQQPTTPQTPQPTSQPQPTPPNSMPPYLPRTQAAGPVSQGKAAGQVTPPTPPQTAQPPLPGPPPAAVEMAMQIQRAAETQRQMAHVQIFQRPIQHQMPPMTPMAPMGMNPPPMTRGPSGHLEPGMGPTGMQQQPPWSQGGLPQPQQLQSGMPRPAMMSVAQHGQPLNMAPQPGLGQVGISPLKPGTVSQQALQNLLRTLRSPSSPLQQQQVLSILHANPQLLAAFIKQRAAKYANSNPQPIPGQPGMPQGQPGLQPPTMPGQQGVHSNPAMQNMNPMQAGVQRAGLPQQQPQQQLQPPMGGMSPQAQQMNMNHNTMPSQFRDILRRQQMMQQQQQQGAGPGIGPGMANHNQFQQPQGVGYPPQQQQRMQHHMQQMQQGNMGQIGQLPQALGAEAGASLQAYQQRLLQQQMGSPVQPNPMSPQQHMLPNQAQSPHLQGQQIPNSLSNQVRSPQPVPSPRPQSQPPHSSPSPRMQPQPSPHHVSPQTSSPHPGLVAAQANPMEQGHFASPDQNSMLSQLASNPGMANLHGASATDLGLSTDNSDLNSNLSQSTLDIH
Sequence of Histone acetyltransferase KAT2B (Homo sapiens) (Q92831 whole entry, looked up, the tested form may be a part): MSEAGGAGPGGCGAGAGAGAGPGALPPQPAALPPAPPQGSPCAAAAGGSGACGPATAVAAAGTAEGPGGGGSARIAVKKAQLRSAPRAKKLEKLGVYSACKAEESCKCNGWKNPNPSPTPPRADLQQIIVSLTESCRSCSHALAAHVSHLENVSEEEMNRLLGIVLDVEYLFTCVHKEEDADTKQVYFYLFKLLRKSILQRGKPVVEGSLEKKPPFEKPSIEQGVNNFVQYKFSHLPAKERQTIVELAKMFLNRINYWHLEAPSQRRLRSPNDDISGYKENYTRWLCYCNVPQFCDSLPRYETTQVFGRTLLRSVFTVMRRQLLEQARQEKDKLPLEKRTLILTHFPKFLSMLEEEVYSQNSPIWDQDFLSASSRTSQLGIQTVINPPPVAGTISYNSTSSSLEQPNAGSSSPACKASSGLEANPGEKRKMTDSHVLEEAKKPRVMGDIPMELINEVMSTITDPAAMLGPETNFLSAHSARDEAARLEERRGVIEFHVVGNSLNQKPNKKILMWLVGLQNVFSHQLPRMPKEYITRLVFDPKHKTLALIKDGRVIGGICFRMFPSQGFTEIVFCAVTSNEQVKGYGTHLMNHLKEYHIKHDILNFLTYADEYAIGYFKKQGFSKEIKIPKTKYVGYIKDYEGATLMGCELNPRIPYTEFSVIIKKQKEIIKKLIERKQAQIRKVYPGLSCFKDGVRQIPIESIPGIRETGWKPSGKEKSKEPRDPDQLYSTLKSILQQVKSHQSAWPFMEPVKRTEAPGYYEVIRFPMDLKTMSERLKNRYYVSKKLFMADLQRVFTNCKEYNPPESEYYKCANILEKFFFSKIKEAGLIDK

SMILES | inhibition [1] | inhibition [2] | inhibition [3] | inhibition [4] | Activity [5] | Activity [6]
CC1(C)C=C/C(=N\Nc2nc(-c3ccc(Cl)cc3)cs2)CC1 | 0% | 0% | – | – | – | –
COc1ccc(-c2csc(N/N=C3/CCCC3C)n2)cc1 (stereo unspecified) | 2% | 32% | – | – | – | –
C/C(=N/Nc1nc(-c2ccc(Cl)cc2)cs1)c1ccccc1 | 9% | 7% | – | – | – | –
Clc1ccc(-c2csc(N/N=C\c3cccs3)n2)cc1 | 4% | 13% | – | – | – | –
C/C(=N/Nc1nc(-c2ccc(Cl)cc2)cs1)C1c2ccccc2-c2ccc(C(=O)O)cc21 (stereo unspecified) | 14% | 37% | – | – | – | –
O=c1cc(-c2ccc(Br)cc2)nc(NN=C2CCCC2)[nH]1 | – | 9% | – | – | – | –
CC1CC/C(=N/Nc2nc(-c3ccc(Br)cc3)cc(=O)[nH]2)C1 (stereo unspecified) | – | 12% | – | – | – | –
Clc1ccc(-c2csc(NN=C3CCCCCCC3)n2)cc1 | 6% | 15% | – | – | – | –
CC(C)=NNc1nc(-c2ccc(Cl)cc2Cl)cs1 | 16% | 30% | – | – | – | –
CCCCC/C(C)=N/Nc1nc(-c2ccc(Cl)cc2)cs1 | 16% | 5% | – | – | – | –
C/C(=N/Nc1nc(-c2ccc(Cl)cc2)cs1)c1cccnc1 | 11% | 1% | – | – | – | –
CC(C)=NNc1nc(-c2ccccc2)cs1 | 0% | 14% | – | – | – | –
CC1CCC/C(=N/Nc2nc(-c3ccc(Cl)cc3)cs2)C1 (stereo unspecified) | 0% | 9% | – | – | – | –
CC/C(C)=N/Nc1nc(-c2ccc(Cl)cc2)cs1 | 8% | 33% | – | – | – | –
CCC(CC)=NNc1nc(-c2ccc(Cl)cc2)cs1 | 10% | 35% | – | – | – | –
CC1CC/C(=N/Nc2nc(-c3ccc(F)cc3)cs2)C1 (stereo unspecified) | 8% | 5% | – | – | – | –
CC1CC/C(=N/Nc2nc(-c3ccc4ccccc4c3)cs2)C1 (stereo unspecified) | 0% | 4% | – | – | – | –
Cc1sc(N/N=C2/CCC(C)C2)nc1-c1ccccc1 (stereo unspecified) | 3% | 15% | – | – | – | –
CC1CC/C(=N/Nc2nc(-c3ccc(C#N)cc3)cs2)C1 (stereo unspecified) | 6% | 35% | – | – | – | –
O=[N+]([O-])c1cccc(-c2csc(NN=C3CCCC3)n2)c1 | 15% | 44% | 60% | 51% | – | –

SMILES | inhibition [1] | inhibition [2] | inhibition [3] | inhibition [4] | Activity [5] | Activity [6]
NNc1nc(-c2ccccc2)cs1 | 16% | 5% | – | – | – | –
O=C1CSC(NN=C2CCCC2)=N1 | 1% | 0% | – | – | – | –
CC1CC/C(=N/Nc2nc(-c3ccc(Cl)cc3)cc(=O)[nH]2)C1 (stereo unspecified) | 8% | 41% | 64% | 55% | – | –
Nc1nc(-c2ccccc2)cs1 | 3% | 4% | – | – | – | –
CCOC(=O)c1csc(NN=C(C)C)n1 | 0% | 22% | – | – | – | –
CC(C)=NNc1nc(-c2ccc(F)cc2)cs1 | 0% | 34% | – | – | – | –
Clc1ccc(-c2csc(NN=C3CCCC3)n2)c(Cl)c1 | 21% | 30% | – | – | – | –
CC(C)=NNc1nc(-c2ccc(-c3ccccc3)cc2)cs1 | 0% | 20% | – | – | – | –
COc1ccc(-c2csc(NN=C3CCCC3)n2)cc1 | 11% | 33% | 57% | 47% | – | –
CC(C)=NNc1nc(-c2ccc(Cl)cc2)cc(=O)[nH]1 | – | 7% | – | – | – | –
C/C(=N/Nc1nc(-c2ccc(Cl)cc2)cs1)c1ccco1 | 2% | 26% | – | – | – | –
CC1CC/C(=N/Nc2nc(-c3ccccc3)cc(=O)[nH]2)C1 (stereo unspecified) | – | 0% | – | – | – | –
CCCCCC/C(C)=N/Nc1nc(-c2ccc(Cl)cc2)cs1 | 10% | 8% | – | – | – | –
Clc1ccc(-c2csc(N/N=C\c3cccc4ccccc34)n2)cc1 | 0% | 9% | – | – | – | –
Nc1nc(-c2ccc(Cl)cc2)cs1 | 0% | 31% | – | – | – | –
c1ccc(-c2csc(NN=C3CCCC3)n2)cc1 | 15% | 37% | 54% | 56% | – | –
CCCC/C(C)=N/Nc1nc(-c2ccc(Cl)cc2)cs1 | 8% | 0% | – | – | – | –
CC1CC/C(=N/Nc2nc(-c3ccc(Cl)cc3)cs2)C1 (stereo unspecified) | 0% | 27% | – | – | 29% | 11.5%
O=c1cc(-c2ccc(Cl)cc2)nc(NN=C2CCCC2)[nH]1 | 10% | 31% | 54% | 46% | – | –

Now from value to molecule, other results behind:

inhibition [1] | inhibition [2] | inhibition [3] | inhibition [4] | SMILES | Activity [5] | Activity [6]
12% | 32% | – | – | C=CCC/C(C)=N/Nc1nc(-c2ccc(Cl)cc2)cs1 | – | –
10% | 46% | 67% | 55% | C/C(=N/Nc1nc(-c2ccc(Cl)cc2)cs1)c1nccs1 | – | –
5% | 19% | – | – | CCOC(=O)c1csc(NN=C2CCCC2)n1 | – | –
– | 3% | – | – | O=c1cc(-c2ccccc2)nc(NN=C2CCCC2)[nH]1 | – | –
4% | 30% | – | – | COc1cccc(-c2csc(NN=C(C)C)n2)c1 | – | –
1% | 31% | 60% | 45% | CC(C)=NNc1nc(-c2ccc(Cl)cc2)cs1 | – | –
0% | 11% | – | – | Clc1ccc(-c2csc(N/N=C\c3ccc4c(c3)OCO4)n2)cc1 | – | –
12% | 32% | 56% | 46% | CC(C)=NNc1nc(-c2cc3ccccc3oc2=O)cs1 | – | –
13% | 37% | – | – | Clc1ccc(-c2csc(N/N=C\c3ccncc3)n2)cc1 | – | –
8% | 19% | – | – | c1ccc2cc(-c3csc(NN=C4CCCC4)n3)ccc2c1 | – | –
10% | 36% | – | – | C/C(=N/Nc1nc(-c2ccc(Cl)cc2)cs1)c1ccncc1 | – | –
9% | 2% | – | – | CCC(C)/C(C)=N/Nc1nc(-c2ccc(Cl)cc2)cs1 (stereo unspecified) | – | –
10% | 25% | – | – | CC(C)=NNc1nc(-c2ccc3ccccc3c2)cs1 | – | –
5% | 28% | – | – | COc1ccc(-c2csc(N/N=C3/CCC(C)C3)n2)cc1 (stereo unspecified) | – | –
5% | 26% | – | – | C/C(=N/Nc1nc(-c2ccc(Cl)cc2)cs1)c1cccs1 | – | –
3% | 13% | – | – | CC(C)=NNc1nc(C)cs1 | – | –
17% | 28% | – | – | Clc1ccc(-c2csc(N/N=C\c3cccnc3)n2)cc1 | – | –
4% | 19% | – | – | COc1ccc(-c2csc(N/N=C3/CCCC(C)C3)n2)cc1 (stereo unspecified) | – | –
8% | 22% | – | – | CCOC(=O)c1csc(N/N=C2/CCC(C)C2)n1 (stereo unspecified) | – | –
– | 14% | – | – | CC1CC/C(=N/Nc2nc(-c3cccc([N+](=O)[O-])c3)cc(=O)[nH]2)C1 (stereo unspecified) | – | –
5% | 20% | – | – | CC(C)=NNc1nc(-c2ccccc2)c(C)s1 | – | –

inhibition [1] | inhibition [2] | inhibition [3] | inhibition [4] | SMILES | Activity [5] | Activity [6]
0% | 27% | – | – | COc1ccc(-c2csc(N/N=C3\CCC[C@@H](C)C3)n2)cc1 | – | –
11% | 31% | 62% | 51% | COc1cccc(-c2csc(NN=C3CCCC3)n2)c1 | – | –
7% | 16% | – | – | C/C(=N/Nc1nc(-c2ccc(Cl)cc2)cs1)c1ccc2ccccc2c1 | – | –
0% | 16% | – | – | COc1ccc(-c2csc(NN=C3CCCCCC3)n2)cc1 | – | –
9% | 15% | – | – | Clc1ccc(-c2csc(N/N=C\c3ccco3)n2)cc1 | – | –
– | 9% | – | – | CC(C)=NNc1nc(-c2ccc(Br)cc2)cc(=O)[nH]1 | – | –
5% | 21% | – | – | COc1ccc(-c2csc(NN=C(C)C)n2)cc1 | – | –
2% | 2% | – | – | Cc1sc(NN=C2CCCC2)nc1-c1ccccc1 | – | –
8% | 3% | – | – | C/C(=N/Nc1nc(-c2ccc(Cl)cc2)cs1)C1CCCCC1 | – | –
– | 9% | – | – | O=c1cc(-c2cccc([N+](=O)[O-])c2)nc(NN=C2CCCC2)[nH]1 | – | –
0% | 27% | – | – | C[C@@H]1CCC/C(=N/Nc2nc(-c3ccc(Cl)cc3)cs2)C1 | – | –
7% | 19% | – | – | CCC/C(C)=N/Nc1nc(-c2ccc(Cl)cc2)cs1 | – | –
7% | 14% | – | – | CC(C)=NN=C1NC(=O)CS1 | – | –
13% | 42% | 63% | 53% | CC(C)=NNc1nc(-c2ccc(Br)cc2)cs1 | – | –
– | 4% | – | – | CC(C)=NNc1nc(-c2ccccc2)cc(=O)[nH]1 | – | –
30% | 0% | – | – | Cc1csc(NN=C2CCCC2)n1 | – | –
18% | 14% | – | – | CC1CC/C(=N/Nc2nc(-c3ccc(F)cc3F)cs2)C1 (stereo unspecified) | – | –
1% | 34% | 61% | 47% | Clc1ccc(-c2csc(NN=C3CCCC3)n2)cc1 | – | –
2% | 33% | – | – | CC1CCC/C1=N/Nc1nc(-c2ccc(Cl)cc2)cs1 (stereo unspecified) | – | –
– | 4% | – | – | CC(C)=NNc1nc(-c2cccc([N+](=O)[O-])c2)cc(=O)[nH]1 | – | –
0% | 20% | – | – | Clc1ccc(-c2csc(NN=C3CCCCCC3)n2)cc1 | – | –
